Experimental data pooled from the literature.
Compare with care: the assays were run in different laboratories.
Target: Vascular endothelial growth factor receptor 2 (KDR, Homo sapiens, UniProt P35968)

Compound	read-out	action	method	tested at	quantity	result
Nc1ncc(-c2nc(N3CCOCC3)nc(N3CCOCC3)n2)c(C(F)F)n1	cell-free assay	–	competition with immobilised ligand	10 µM	remaining binding	41%
C#Cc1n[nH]c2c(-c3cn([C@@H](C)c4ccccn4)c(=O)[nH]c3=O)cc(F)cc12	enzyme activity	inhibitor	–	0.1 µM	inhibition	6.6%
COCc1c(-c2cc3cc(C)cc(OC)c3s2)c2c(N)ncnn2c1CN1CCNC(=O)C1	cell-free assay	–	competition with immobilised ligand	1 µM	inhibition	81%
Cn1cncc1[C@](O)(COc1ccc(C#N)cc1-c1ccc(OC(F)(F)F)cc1)c1ccc(C#N)cc1	cell-free assay	–	competition with immobilised ligand	1 µM	remaining binding	96%
O=c1[nH]c2ccccc2n1C1CCN(Cc2ccc(-c3[nH]c4cc5ncnc5cc4nc3-c3ccccc3)cc2)CC1	cell-free assay	–	–	0.5 µM	remaining signal	90.9%
Cn1cc(-c2cc(F)cc(N3CCn4c(cc5c4CCCC5)C3=O)c2CO)cc(Nc2ccc(N3CCN(C4COC4)CC3)cn2)c1=O	enzyme activity	inhibitor	–	0.1 µM	inhibition	12%
COc1ccc2c(c1)/C(=C/c1cnc[nH]1)C(=O)N2	cell-free assay	–	–	0.5 µM	remaining signal	78.7%
Cc1nn(C)cc1-c1nc2c(N3CCN(Cc4ccc(Cl)cc4)CC3)c(Cl)cnc2[nH]1	binding	–	competition with immobilised ligand	1 µM	remaining binding	12%
C#Cc1n[nH]c2c(-c3cn([C@@H](C)c4ccccc4)c(=O)[nH]c3=O)cc(F)cc12	enzyme activity	inhibitor	–	0.1 µM	inhibition	5.3%
COc1ncccc1-c1cnn2ccc(N3CCN(C(=O)OC(C)C)CC3)nc12	binding	–	competition with immobilised ligand	1 µM	remaining binding	100%
